Measurements: PubChem BioAssay
Calls of active or inactive are those of the source.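 The calls were made as follows, unless noted: active = viability at or under a set limit in both replicates, limit being median viability minus 3 SD (cut at about 48% in these data, passing the limit was not always enough); inconclusive = at or under the limit in just one replicate; inactive = at or above the limit in both replicates.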

Legend:
[1] = reducers of endogenous Her2 protein level, primary screen, SKBR3 breast tumor cells, AlphaScreen, ATP viability (AID 461;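 active = Her2 level under about 52% in both replicate screens, with viability over 70% of control, limit read from the data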;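 as to Her2 level: lower value means less Her2 protein in the cells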;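 as to viability: percent of carrier control wells set as 100% viability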); conditions: 18-24 h, measured here: SKBR3 viability, ATP luminescence, at 10 µM
[2] = target: Receptor tyrosine-protein kinase erbB-2 (Homo sapiens) (UniProt P04626); assay: as above; conditions: 18-24 h, at 10 µM, stronger effect = lower value
Sequence of Receptor tyrosine-protein kinase erbB-2 (Homo sapiens) (P04626 whole entry, looked up): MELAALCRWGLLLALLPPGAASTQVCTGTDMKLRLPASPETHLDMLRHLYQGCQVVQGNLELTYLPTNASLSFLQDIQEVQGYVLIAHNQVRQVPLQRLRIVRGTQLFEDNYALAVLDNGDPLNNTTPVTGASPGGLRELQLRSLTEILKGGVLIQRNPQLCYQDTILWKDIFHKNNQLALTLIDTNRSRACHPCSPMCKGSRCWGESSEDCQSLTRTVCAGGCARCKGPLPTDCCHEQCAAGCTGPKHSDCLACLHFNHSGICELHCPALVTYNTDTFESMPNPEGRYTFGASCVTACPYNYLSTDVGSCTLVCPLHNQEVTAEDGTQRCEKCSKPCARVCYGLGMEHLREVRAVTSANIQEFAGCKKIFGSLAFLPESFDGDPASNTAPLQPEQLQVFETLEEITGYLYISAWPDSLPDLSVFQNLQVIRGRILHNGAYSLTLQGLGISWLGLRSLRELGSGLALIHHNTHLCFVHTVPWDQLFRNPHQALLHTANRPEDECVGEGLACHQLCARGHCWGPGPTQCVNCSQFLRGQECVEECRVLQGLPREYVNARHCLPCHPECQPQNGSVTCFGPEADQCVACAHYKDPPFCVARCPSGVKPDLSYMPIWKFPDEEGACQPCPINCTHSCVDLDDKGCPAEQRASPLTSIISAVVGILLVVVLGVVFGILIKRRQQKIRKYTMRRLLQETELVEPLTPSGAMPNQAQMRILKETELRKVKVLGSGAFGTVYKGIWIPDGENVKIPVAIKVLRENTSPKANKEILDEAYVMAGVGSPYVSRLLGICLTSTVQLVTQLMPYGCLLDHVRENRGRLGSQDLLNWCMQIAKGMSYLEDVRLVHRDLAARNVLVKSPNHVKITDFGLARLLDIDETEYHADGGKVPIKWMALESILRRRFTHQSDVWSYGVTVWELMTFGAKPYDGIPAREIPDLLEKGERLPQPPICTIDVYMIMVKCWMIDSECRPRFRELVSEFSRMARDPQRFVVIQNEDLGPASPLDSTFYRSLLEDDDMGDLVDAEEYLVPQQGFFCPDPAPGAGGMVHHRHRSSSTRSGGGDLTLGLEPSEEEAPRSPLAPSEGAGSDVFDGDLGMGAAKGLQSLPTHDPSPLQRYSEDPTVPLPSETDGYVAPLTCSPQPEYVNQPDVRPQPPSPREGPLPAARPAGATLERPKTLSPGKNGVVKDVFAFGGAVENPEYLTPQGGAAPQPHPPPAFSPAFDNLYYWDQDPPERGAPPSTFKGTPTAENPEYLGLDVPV

[3] = SK-BR-3 cell growth inhibitors, pilot screen, 24 h, human (AID 572;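 active = viability at or below 10% of carrier control in both of two separate runs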;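 also: compound exposure lasted between 18 and 24 h rather than exactly 24 h; 100% = carrier-treated control wells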); conditions: SK-BR-3 viability, CellTiter-Glo luminescence, at 10 µM, stronger effect = lower value
[4] = HUVEC growth inhibition – cell-based, human, primary screen (AID 575;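 active = viability at or below 30% in both replicate assays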;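 also: 100% = median of untreated cell wells with 0.1% DMSO on each plate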); conditions: HUVEC proliferation, CellTiter-Glo luminescence, 72 h; at 10 µM; stronger effect = lower value
Method in brief: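 Assay system: primary human umbilical vein endothelial cells / Buffer or medium: endothelial basal medium with 2% FBS plus growth supplements / Compound dosing: one dose, 10 µM final, 0.1% DMSO / Timing: 72 h treatment at 37 °C / Signal: CTG luminescence / Benchmarks: 32 DMSO-only cell-control wells (high), 32 MePR drug-control wells (low) per plate / Plate: collagen-coated 384-well format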

[5] = growth inhibitors of H69AR lung tumor, primary screen, human, duplicate replicates (AID 580); conditions: H69AR lung tumor cells viability, ATP luminescence, 72 h; at 10 µM; stronger effect = lower value;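 also: 100% = mean luminescence of untreated wells and 0% = no signal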
[6] = reversal of MRP1-mediated doxorubicin resistance, pilot screen, H69AR cells, doxorubicin co-treatment (AID 601;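 active = viability loss from added drug above about 55%, and viability with drug at most 40%, in both replicates, limit read from the data, passing the limit was not always enough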); conditions: CellTiter-Glo, 72 h, at 10 µM; for differential viability (reversal): stronger effect = higher value
[7] = 384-well plate pilot, post-Golgi transport modulator project, inhibition of yeast transport mutant growth (AID 636; in the data active = inhibition above about 31%); conditions: absorbance 615 nm, about 18 h, stronger effect = higher value
[8] = growth suppression of yeast trafficking mutant, preliminary HTS, modulators of trafficking downstream of Golgi apparatus project, 1536-format plate, OD 615 nm (AID 637; in the data active = inhibition above about 30%); conditions: yeast transport mutant growth, absorbance 615 nm, 18 h; stronger effect = higher value
[9] = H69AR cells + 2 uM doxorubicin, measured here: viability with 2 uM doxorubicin, stronger effect = lower value
[10] = H69AR cells, compound alone cytotoxicity

Row | SMILES | viability [1] [%] | Her2 level [2] | viability [3] | viability [4] | viability [5] | differential viability (reversal) ([6]; H69AR cells + 2 uM doxorubicin) | viability [6, 9] [%] | viability [6, 10] [%] | inhibition [7] | inhibition [8]
1 | CCCc1cc(Nc2cccc(OC)c2)n2ncnc2n1 | 83 | 129% (inactive) | 83% (inactive) | 94.6% (inactive) | 81.2% (inactive) | -0.635% (inactive) | 81.8 | 81.2 | -4.1% (inactive) | -5% (inactive)
2 | CC(NC(=O)c1ccc2c(c1)OCO2)C(c1cccs1)N1CCOCC1 (stereo not given) | 97.5 | 82.5% (inactive) | 97.5% (inactive) | 106% (inactive) | 105% (inactive) | 13.5% (inactive) | 91.1 | 105 | -4.81% (inactive) | -0.95% (inactive)
3 | COc1ccc(CCN2C(=O)CCC2(C)C(=O)NCc2cccnc2)cc1OC (stereo not given) | 106 | 91% (inactive) | 106% (inactive) | 109% (inactive) | 89.2% (inactive) | 1.2% (inactive) | 88 | 89.2 | -2.86% (inactive) | -2.22% (inactive)
4 | O=C(O)c1cccc(NC(=O)C2C3C=CC(C3)C2C(=O)OCC(F)(F)C(F)F)c1 (stereo not given) | 102 | 91.5% (inactive) | 102% (inactive) | 94% (inactive) | 89% (inactive) | 0.695% (inactive) | 88.3 | 89 | -5.79% (inactive) | -1.33% (inactive)
5 | Cc1[nH]c2c(C)cccc2c(=O)c1Br | 104 | 81% (inactive) | 104% (inactive) | 114% (inactive) | 91.9% (inactive) | 3.28% (inactive) | 88.7 | 91.9 | -6.93% (inactive) | 6.07% (inactive)
6 | CCOC(=O)C1CCN(Cc2ccc(C(=O)OC)cc2)CC1 | 93.5 | 106% (inactive) | 93.5% (inactive) | 87% (inactive) | 87.4% (inactive) | 4.25% (inactive) | 83.2 | 87.4 | -4.08% (inactive) | -1.8% (inactive)
7 | COc1ccc(N2CCN(C(=O)CSc3ccccc3N)CC2)cc1 | 85.5 | 88% (inactive) | 85.5% (inactive) | 88.2% (inactive) | 94.9% (inactive) | -2.63% (inactive) | 97.5 | 94.9 | 0% (inactive) | -0.55% (inactive)
8 | O=c1cc(C(F)F)oc2c1ccc1ccccc12 | 93.5 | 98.5% (inactive) | 93.5% (inactive) | 74.8% (inactive) | 81.7% (inactive) | -9.89% (inactive) | 91.6 | 81.7 | -0.91% (inactive) | 2.33% (inactive)
9 | CCCCn1c(CN2CCN(CCO)CC2)nc2ccccc21 | 84 | 92% (inactive) | 84% (inactive) | 91.8% (inactive) | 96% (inactive) | 5.24% (inactive) | 90.7 | 96 | -0.39% (inactive) | -6.55% (inactive)
10 | Cc1ccc(-c2nc(N)n(C(=O)c3cccnc3)n2)cc1 | 86.5 | 87.5% (inactive) | 86.5% (inactive) | 95.1% (inactive) | 105% (inactive) | 19.1% (inactive) | 85.7 | 105 | -3.08% (inactive) | 0.33% (inactive)
11 | CCOC(=O)N1CCN(Cc2nc3c(c(=O)[nH]c(=O)n3C)n2Cc2cc(C)ccc2C)CC1 | 102 | 105% (inactive) | 102% (inactive) | 112% (inactive) | 96.1% (inactive) | 7.95% (inactive) | 88.1 | 96.1 | -2.27% (inactive) | 0.32% (inactive)
12 | CCOCCn1c(CN2CCN(c3cccc(Cl)c3)CC2)nc2c1c(=O)n(C)c(=O)n2C | 85 | 110% (inactive) | 85% (inactive) | 94.5% (inactive) | 80.1% (inactive) | 41.5% (inactive) | 38.6 | 80.1 | -3.07% (inactive) | -6.17% (inactive)
13 | Cc1ccc(CNC(=O)CCCn2c(=O)c3ccccc3n(CC(=O)NCc3ccco3)c2=O)cc1 | 90.5 | 144% (inactive) | 90.5% (inactive) | 104% (inactive) | 89.6% (inactive) | -1.43% (inactive) | 91 | 89.6 | 2.76% (inactive) | 12.6% (inactive)
14 | CCn1ncc(C2=NOC(C(=O)Nc3ccc4c(c3)OCO4)C2)c1C (stereo not given) | 95.5 | 139% (inactive) | 95.5% (inactive) | 108% (inactive) | 94.8% (inactive) | 0.945% (inactive) | 93.9 | 94.8 | -3.97% (inactive) | -4.92% (inactive)
15 | Nc1nnc(SCCOc2ccccc2)s1 | 86.5 | 80% (inactive) | 86.5% (inactive) | 72.1% (inactive) | 97.4% (inactive) | 9.2% (inactive) | 88.2 | 97.4 | -3.82% (inactive) | -2.73% (inactive)
16 | CC(=O)c1c(C)[nH]c(C(=O)OCc2nnc(-c3ccccc3)o2)c1C | 92 | 96.5% (inactive) | 92% (inactive) | 70.4% (inactive) | 72.6% (inactive) | -5.71% (inactive) | 78.3 | 72.6 | 0% (inactive) | 26.7% (inactive)
